ATG4B inh = ATG4B protease inhibitors, primary screen, biochemical, fluorescence, uHTS; ATG4B cleavage of LC3-PLA2, NBD-HPC fluorescence, 1 h; inhibition, % at 8.33 µM; 340,000 compounds, 0.51% hits; AID 504462, 2011; in the data active = inhibition above about 40%
HKDC1 inh = HKDC1 hexokinase inhibitors, primary screen, biochemical, fluorescence, uHTS; Q2TB90; recombinant HKDC1, G6PDH/diaphorase resazurin coupled fluorescence; inhibition, % at 20 µM; 340,000 compounds, 0.16% hits; AID 493160, 2011;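 active = inhibition above about 35% when tested at 20 µM, limit read from the data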;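 also: plate controls were DMSO wells with enzyme for no effect and DMSO wells lacking enzyme for full effect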
Target sequence (Q2TB90 whole entry, looked up): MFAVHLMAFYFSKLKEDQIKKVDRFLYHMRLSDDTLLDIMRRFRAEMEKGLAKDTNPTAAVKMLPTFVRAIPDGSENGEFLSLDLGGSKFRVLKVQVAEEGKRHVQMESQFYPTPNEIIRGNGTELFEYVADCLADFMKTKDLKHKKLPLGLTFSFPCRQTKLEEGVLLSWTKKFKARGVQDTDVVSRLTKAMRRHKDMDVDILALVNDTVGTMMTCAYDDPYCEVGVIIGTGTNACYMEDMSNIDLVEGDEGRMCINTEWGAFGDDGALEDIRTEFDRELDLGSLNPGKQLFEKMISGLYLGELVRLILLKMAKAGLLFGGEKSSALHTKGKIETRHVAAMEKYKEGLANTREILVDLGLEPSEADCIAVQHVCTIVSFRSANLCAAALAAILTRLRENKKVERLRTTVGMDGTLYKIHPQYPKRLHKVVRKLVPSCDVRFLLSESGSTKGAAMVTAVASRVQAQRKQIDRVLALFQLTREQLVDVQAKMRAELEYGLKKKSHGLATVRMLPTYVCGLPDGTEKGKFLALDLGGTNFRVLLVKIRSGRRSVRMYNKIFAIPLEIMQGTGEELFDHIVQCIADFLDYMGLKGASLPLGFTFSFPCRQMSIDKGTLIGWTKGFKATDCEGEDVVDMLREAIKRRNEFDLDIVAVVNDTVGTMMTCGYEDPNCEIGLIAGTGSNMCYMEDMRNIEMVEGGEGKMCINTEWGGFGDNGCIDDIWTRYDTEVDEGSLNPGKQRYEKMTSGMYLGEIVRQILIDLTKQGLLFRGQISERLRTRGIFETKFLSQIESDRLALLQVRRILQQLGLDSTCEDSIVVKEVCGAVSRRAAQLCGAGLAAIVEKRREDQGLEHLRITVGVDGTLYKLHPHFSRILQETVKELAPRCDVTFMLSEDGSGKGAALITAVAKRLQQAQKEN
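Assay system: recombinant HKDC1 hexokinase; detection: coupled resazurin fluorescence, excitation 525 nm, emission 613 nm; benchmarks: DMSO-plus-enzyme-mix negative control, buffer-substituted positive control; compound dosing: single 20 µM dose; schedule: 90 min at room temperature in dark; also added: glucose plus 1 mM ATP as hexokinase substrates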
Diaph inh CS = diaphorase inhibitors and chemical oxidizers, primary screen, counter-screen for diaphorase-coupled primary assays, biochemical, uHTS, resorufin fluorescence; 190,000 compounds, 0.69% hits; diaphorase resazurin-to-resorufin fluorescence, NADH, 16 min; bacterial (C. kluyveri) enzyme, not human; inhibition, % at 20 µM; AID 1217, 2008;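 active = primary screen inhibition at 20 µM above a set limit, cut at about 50% in these data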;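 also: plate controls were DMSO with full reaction for no effect and wells lacking NADH for full effect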
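Test system: Clostridium kluyveri diaphorase enzyme / Quantity: diaphorase at 0.14 U/mL in enzyme working solution / Incubation: 16-min room-temperature incubation before reading / Benchmarks: NADH-free wells as positive control, DMSO-only neutral wells / Signal: resorufin fluorescence 544/590 nm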
Fh CTSL1 inh = Fasciola hepatica cathepsin L1 inhibitors, primary screen, counter-screen for PFM18AAP inhibitor project, biochemical, QFRET, fluorogenic peptide substrate. AID 1906, 2009. inhibition, % at 5.96 µM. recombinant F. hepatica cathepsin L1, Z-Leu-Arg-MCA fluorescence. 300,000 compounds, 0.49% hits;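 active = inhibition above the mean of all tested compounds plus 3 SD, set per screening campaign, cut at about 17% in these data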;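 also: 0% = plate median of test compound wells and 100% = 1 µM Z-Phe-Ala-diazomethylketone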
Diaphorase act = compounds boosting diaphorase resazurin reduction – biochemical, uHTS, resorufin fluorescence, counter-screen for diaphorase-coupled primary assays, primary screen; Diaphorase/resazurin coupled assay, 16 min; active compounds read high; 1 = vehicle wells, 0 = NADH-free wells; activation factor at 20 µM; 190,000 compounds, 0.005% hits;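 active = diaphorase activity raised at least twofold by the compound at 20 µM; inactive = activation factor below 2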
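Assay system: bacterial diaphorase enzyme (C. kluyveri) / Input: enzyme 0.07 U/mL final / Medium: 50 mM HEPES pH 7.4 with 4.542 mM MgCl2, 0.005% Tween 20 / Doses: single compound dose of 20 µM, 1% DMSO final / Incubation: 16 min enzyme reaction, ambient temperature / Signal: fluorescence, excitation 544 nm and emission 590 nm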
An asterisk follows results filed as active; i = inactive; x = no result shown. This is a sample that favours compounds with a hit; in the whole collection about 1.4% have one here.

SMILES | ATG4B inh | HKDC1 inh | Diaph inh CS | Fh CTSL1 inh | Diaphorase act
CCN(CC)c1nc(C#N)nc(N(CC)CC)n1 | -1.3 | 11.4 | 19.0 | x | 0.8
Cn1c(=O)c(C(=O)COc2ccc(F)cc2Cl)c(N)n(Cc2ccccc2)c1=O | 2.5 | -5.2 | 29.8 | 31.3* | 0.7
COc1ccc2c(c1)/C(=N/N1C(=O)c3ccccc3C1=O)C(=O)N2 | x | x | -12.7 | 2.5 | 1.1
Cc1nc2c(c(=O)n1CCC1=CCCCC1)c1nc3ccccc3nc1n2/N=C/c1ccco1 | -11.9 | 17.4 | 70.2* | 0.6 | 0.3
Nc1nc(-c2ccco2)c(-c2ccco2)s1 | 3.7 | 8.9 | 34.4 | -5.0 | 0.7
Cc1sc2nc[nH]c(=O)c2c1-c1ccc(F)cc1 | 4.1 | -5.3 | x | 0.8 | x
N#Cc1c(-c2cccs2)nc(SCC(=O)c2cccs2)[nH]c1=O | -0.8 | -1.4 | 65.2* | 2.3 | 0.3
c1cc2cn[nH]c2cc1NC1CCCCCC1 | -7.6 | 17.1 | 72.2* | 2.7 | 0.3
Cc1ccc(C(C[N+](=O)[O-])c2c(C)[nH]n(-c3ccccc3)c2=O)cc1 (stereo not given) | 10.4 | 9.2 | 30.2 | 30.9* | 0.7
CC(C)C[C@H](NC(=O)C1(c2ccccc2)CCN(C(=O)[C@H]2CSCN2C(=O)OC(C)(C)C)CC1)C(=O)O | -0.2 | -7.3 | 5.6 | 3.8 | 0.9
CC(/C=C/C1(O)C(C)CC(O)CC1(C)C)OC1OC(CO)C(O)C(O)C1O (stereo not given) | -2.7 | -0.8 | x | 55.1* | x
Cc1ccc(NC(=O)c2sc(N)nc2-c2ccccc2)cc1C | -10.4 | 5.6 | 10.5 | 33.6* | 0.9
Cc1ccc(-c2ccc(/C=C/C(=O)c3ccccc3)o2)cc1 | -4.5 | -10.6 | 19.0 | 41.5* | 0.8
Cc1ccc(Nc2nc(-c3ccc(O)c(O)c3)cs2)nc1 | -12.7 | -2.6 | 83.3* | x | 0.2
CN(C)Cc1cc(C(C)(C)c2ccccc2)ccc1O | 5.8 | -9.2 | x | x | x
O=[N+]([O-])c1ccc(Cl)c2c1C1C=CCC1C(c1ccccn1)N2 (stereo not given) | 0.5 | 8.6 | 41.0 | 6.1 | 0.6
Cc1cccc(C(=O)OCC(=O)NCC2COc3ccccc3O2)c1 (stereo not given) | -7.4 | 3.8 | x | x | x
NC(=S)N/N=C/c1ccc(-c2ccc([N+](=O)[O-])cc2)o1 | -15.3 | -0.5 | 42.8 | 22.1* | 0.6
Cc1cc(-c2csc3nc[nH]c(=S)c23)cc(C)c1C | -9.4 | 5.8 | 56.3* | -1.1 | 0.4
Cc1ccc2[nH]c(=O)c(C(c3nnnn3C3CCCC3)N3CCCc4ccccc43)cc2c1 (stereo not given) | 1.4 | 22.0 | 62.1* | -3.1 | 0.4
CCN(CC)C(=O)CP(=O)(c1ccccc1)c1ccccc1 | -5.3 | -2.5 | 6.5 | 4.7 | 0.9
O=C1CS(=O)(=O)N(Cc2cccc(F)c2)c2ccc(Br)cc21 | 6.6 | 8.2 | x | x | x
CCOC(=O)C1=C(N)OC(CCl)=C(C#N)C1c1ccsc1 (stereo not given) | 9.1 | 24.8 | 11.5 | 60.1* | 0.9
CN(C(=O)COC(=O)c1ccc2c(c1)OCCO2)C1CCCCC1 | 0.4 | -4.4 | x | x | x
O=C(Nc1ccncc1)c1ccc2ncsc2c1 | 6.5 | -8.7 | x | -1.1 | x
SMILES | ATG4B inh | HKDC1 inh | Diaph inh CS | Fh CTSL1 inh | Diaphorase act
O=C(CCl)Nc1c2c(nn1-c1ccccc1)CSC2 | -6.9 | 5.9 | x | 79.7* | x
CN(C)c1cc(Cl)c2nonc2c1N | -8.6 | 10.4 | x | 39.3* | x
Cc1ccc(C(=O)N/N=C/c2cc(Br)ccc2O)cn1 | -5.7 | -33.8 | x | 18.7* | x
O=S(=O)(NCCN1CCOCC1)c1cc(Cl)ccc1Cl | 5.7 | -7.0 | x | -3.8 | x
CC(=O)c1ccc(N(CC(=O)NC2CCCCC2)C(=O)CNC(=O)c2cccs2)cc1 | 1.6 | 1.7 | x | -5.5 | x
OCCNC(=S)Nc1ccc2nsnc2c1 | -4.4 | 3.0 | 49.3 | 112.0* | 0.5
CCOc1ccc(NS(=O)(=O)c2cccc(C(=O)N3CCN(C/C=C/c4ccccc4)CC3)c2)cc1 | -21.4 | -2.6 | x | x | x
Cc1ccc(-c2csc(NC(=O)c3ccc([N+](=O)[O-])o3)n2)cc1 | -3.4 | -0.1 | x | 16.8* | x
O=C(/C=C/C=C/c1ccccc1)CC1(O)C(=O)N(CCc2ccccc2)c2ccccc21 (stereo not given) | -1.9 | 5.7 | 28.5 | 18.0* | 0.7
CC(=O)Nc1cc(OC(C)=O)c2nonc2c1OC(C)=O | -1.6 | 9.1 | 76.1* | 110.2* | 0.2
Nc1c(C(=O)NC2CCCC2)c2nc3ccccc3nc2n1/N=C/c1ccco1 | -4.5 | -1.8 | 16.9 | 0.8 | 0.8
Cc1cccc(-n2c(O)c(C=Nc3ccccc3-c3n[nH]c(=S)[nH]c3=O)c3ccccc3c2=O)n1 | 5.0 | 26.7 | x | 8.4 | x
CC1=C(C(=O)Nc2cc(C(=O)N3CCC(C)CC3)ccc2C)SCCO1 | -5.7 | 1.8 | x | 0.4 | x
O=C(N=Nc1ccc(NOC(=O)c2ccccc2Br)cc1)c1ccccc1O | x | x | 64.7* | 6.7 | 0.4
Cc1ccc(NC2CCCN(C(=O)c3ccc4[nH]ccc4c3)C2)cc1C (stereo not given) | 17.5 | 7.3 | x | 0.8 | x
Cc1cc(C)c2c3c(sc2n1)C(=O)N(c1ccccc1C)CC(=O)N3 | -0.1 | -6.1 | x | -1.9 | x
CCN(CC)C(=O)Oc1ccc2oc(=O)cc(-c3cc4cccc(OC)c4o3)c2c1 | -7.4 | 19.8 | x | 4.8 | x
O=C(NNC(=S)NC(=O)c1cccs1)c1cccnc1 | 22.2 | -1.7 | 56.6* | -2.0 | 0.4
CC(C)C[C@H](N)c1nnc(S(=O)(=O)Cc2ccc(F)cc2)o1 | -6.8 | -7.0 | -10.9 | 53.8* | 1.1
O=C(COC(=O)Cc1c(F)cccc1Cl)NC(=O)c1ccccc1 | 11.0 | -6.9 | x | -10.4 | x
O=C(NNC(=S)NC(=O)C12CC3CC(CC(C3)C1)C2)c1ccncc1 | -18.0 | -15.6 | 50.9* | -2.0 | 0.5
Cc1cc(C)c(S(=O)(=O)N2CCOC2CNC(=O)C(=O)NCCCN2CCOCC2)c(C)c1 (stereo not given) | 0.1 | -6.6 | x | -2.3 | x
CCCCc1ccc(NC(=O)CSc2nc(=O)n3cc(C)ccc3n2)cc1 | 1.8 | -0.9 | x | 3.7 | x
CC(=O)Oc1oc(-c2ccccc2)nc1C=Nc1ccc(N(C)C)cc1 | -6.2 | 3.2 | x | 18.2* | x
